Assay results of several laboratories.
Compare with care: the assays were run in different laboratories.
Target: Serine/threonine-protein kinase 32A (STK32A, Homo sapiens, UniProt Q8WU08)

CC1CCCN1c1nccc(-c2cnn3ncccc23)n1 (stereo not shown)
remaining binding (binding; 1 µM): 100%

C=CC(=O)N1CCC(C(=O)NCC(=O)N2CCN(c3nc(-c4cnc(N)nc4C(F)F)nc(N4CCOCC4)n3)CC2)CC1
remaining binding (binding, competition with immobilised ligand; 1 µM): 91%

c1cnn2ncc(-c3ccnc(N4CCC45COC5)n3)c2c1
remaining binding (binding; 1 µM): 58%

O=C(Nc1c[nH]nc1C(=O)NC1CCNCC1)c1cc(F)cc(F)c1
remaining binding (binding, competition with immobilised ligand; 1 µM): 95%

CCC(=O)N[C@H]1CC[C@@H](C(=O)N(C)c2ccc(-c3nc4ccccc4o3)cc2)C1
remaining binding (cell-free assay, competition with immobilised ligand; 1 µM): 98%

C[C@@H](c1ccc(-n2cnc3c(N)ncnc32)cc1)N1CCc2nn(C)c(Cc3ccccc3)c2C1=O
remaining binding (binding, competition with immobilised ligand; 0.1 µM): 94%

CC(=O)Nc1c(C(C)=O)c(=O)n(C)c2nc(-c3ccc(Cl)cc3Cl)c(-c3ccc(Cl)cc3)cc12
remaining binding (cell-free assay, competition with immobilised ligand; 1 µM): 82%

O=C(c1ccc(Nc2nccc(-c3cc4ccccc4s3)n2)cc1)N1CCC(N2CCCC2)CC1
remaining binding (binding, competition with immobilised ligand; 1 µM): 100%

CN([C@@H]1CCc2c(CC(=O)O)c3cc(S(C)(=O)=O)ccc3n2C1)S(=O)(=O)c1ccc(F)cc1
remaining binding (cell-free assay, competition with immobilised ligand; 1 µM): 100%

O=C(c1ccc(Nc2ncc(Cl)c(-c3ccc(Cl)s3)n2)cc1)N1CCC(N2CCCC2)CC1
remaining binding (binding, competition with immobilised ligand; 1 µM): 70%

COc1ncc2cc3ccccc3nc2c1C#N
remaining binding (binding, competition with immobilised ligand; 5 µM): 100%

COc1cnc(Nc2cccc(S(N)(=O)=O)c2)nc1N1CCN(c2ccccc2)CC1
remaining binding (binding, competition with immobilised ligand; 1 µM): 94%

Cc1cnn2ncc(-c3ccnc(N(C)C)n3)c2c1
remaining binding (binding; 1 µM): 71%

Nc1ncc2c(n1)-c1c([nH]c3ccc(C#CC4CC4)cc13)CCCC2
remaining binding (binding, competition with immobilised ligand; 1 µM): 80%

CN(C)c1ncc(F)c(-c2cnn3ncccc23)n1
remaining binding (binding; 1 µM): 100%

CCCOc1ccc([C@@H]2[C@@H](C(=O)O)[C@H](c3ccc4c(c3)OCO4)CN2CC(=O)Nc2c(CC)cccc2CC)cc1
remaining binding (cell-free assay, competition with immobilised ligand; 1 µM): 85%

CN(C)c1nccc(-c2cnn3ncccc23)n1
remaining binding (binding; 1 µM): 81%

Cc1cnc(Nc2ccc(C(=O)N3CCC(N4CCCC4)CC3)cc2)nc1-c1cc2ccccc2s1
remaining binding (binding, competition with immobilised ligand; 1 µM): 79%

N[C@@H]1CCN(c2nccc(-c3cnn4ncccc34)n2)C1
remaining binding (binding; 1 µM): 98%

CN(C(=O)c1ccccc1)c1cc(N(C)c2ccc3c(c2)CCc2ccc(C(=O)NCCN4CCOCC4)cc2C3=O)ccc1F
remaining binding (cell-free assay, competition with immobilised ligand; 1 µM): 68%

C[C@H]1CCN(c2nccc(-c3cnn4ncccc34)n2)C1
remaining binding (binding; 1 µM): 64%

N#CC1(c2ccccn2)CCN(Cc2cc(C(=O)N3CCCC3)c(=O)n3ccccc23)CC1
remaining binding (cell-free assay, competition with immobilised ligand; 1 µM): 98%
